FAS TE block: inhibitors of human fatty acid synthase thioesterase domain; 360,000 compounds, 0.67% hits; recombinant FAS-TE, OMFH fluorogenic substrate, fluorescence endpoint; inhibition, % at 15 µM; P49327;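 active = compounds whose normalised, plate-corrected inhibition of enzyme fluorescence in the single-dose primary screen is 50% or more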;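 note: 0% = DMSO with enzyme and 100% = substrate without enzyme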
Target sequence (P49327 whole entry, looked up, the tested form may be a part): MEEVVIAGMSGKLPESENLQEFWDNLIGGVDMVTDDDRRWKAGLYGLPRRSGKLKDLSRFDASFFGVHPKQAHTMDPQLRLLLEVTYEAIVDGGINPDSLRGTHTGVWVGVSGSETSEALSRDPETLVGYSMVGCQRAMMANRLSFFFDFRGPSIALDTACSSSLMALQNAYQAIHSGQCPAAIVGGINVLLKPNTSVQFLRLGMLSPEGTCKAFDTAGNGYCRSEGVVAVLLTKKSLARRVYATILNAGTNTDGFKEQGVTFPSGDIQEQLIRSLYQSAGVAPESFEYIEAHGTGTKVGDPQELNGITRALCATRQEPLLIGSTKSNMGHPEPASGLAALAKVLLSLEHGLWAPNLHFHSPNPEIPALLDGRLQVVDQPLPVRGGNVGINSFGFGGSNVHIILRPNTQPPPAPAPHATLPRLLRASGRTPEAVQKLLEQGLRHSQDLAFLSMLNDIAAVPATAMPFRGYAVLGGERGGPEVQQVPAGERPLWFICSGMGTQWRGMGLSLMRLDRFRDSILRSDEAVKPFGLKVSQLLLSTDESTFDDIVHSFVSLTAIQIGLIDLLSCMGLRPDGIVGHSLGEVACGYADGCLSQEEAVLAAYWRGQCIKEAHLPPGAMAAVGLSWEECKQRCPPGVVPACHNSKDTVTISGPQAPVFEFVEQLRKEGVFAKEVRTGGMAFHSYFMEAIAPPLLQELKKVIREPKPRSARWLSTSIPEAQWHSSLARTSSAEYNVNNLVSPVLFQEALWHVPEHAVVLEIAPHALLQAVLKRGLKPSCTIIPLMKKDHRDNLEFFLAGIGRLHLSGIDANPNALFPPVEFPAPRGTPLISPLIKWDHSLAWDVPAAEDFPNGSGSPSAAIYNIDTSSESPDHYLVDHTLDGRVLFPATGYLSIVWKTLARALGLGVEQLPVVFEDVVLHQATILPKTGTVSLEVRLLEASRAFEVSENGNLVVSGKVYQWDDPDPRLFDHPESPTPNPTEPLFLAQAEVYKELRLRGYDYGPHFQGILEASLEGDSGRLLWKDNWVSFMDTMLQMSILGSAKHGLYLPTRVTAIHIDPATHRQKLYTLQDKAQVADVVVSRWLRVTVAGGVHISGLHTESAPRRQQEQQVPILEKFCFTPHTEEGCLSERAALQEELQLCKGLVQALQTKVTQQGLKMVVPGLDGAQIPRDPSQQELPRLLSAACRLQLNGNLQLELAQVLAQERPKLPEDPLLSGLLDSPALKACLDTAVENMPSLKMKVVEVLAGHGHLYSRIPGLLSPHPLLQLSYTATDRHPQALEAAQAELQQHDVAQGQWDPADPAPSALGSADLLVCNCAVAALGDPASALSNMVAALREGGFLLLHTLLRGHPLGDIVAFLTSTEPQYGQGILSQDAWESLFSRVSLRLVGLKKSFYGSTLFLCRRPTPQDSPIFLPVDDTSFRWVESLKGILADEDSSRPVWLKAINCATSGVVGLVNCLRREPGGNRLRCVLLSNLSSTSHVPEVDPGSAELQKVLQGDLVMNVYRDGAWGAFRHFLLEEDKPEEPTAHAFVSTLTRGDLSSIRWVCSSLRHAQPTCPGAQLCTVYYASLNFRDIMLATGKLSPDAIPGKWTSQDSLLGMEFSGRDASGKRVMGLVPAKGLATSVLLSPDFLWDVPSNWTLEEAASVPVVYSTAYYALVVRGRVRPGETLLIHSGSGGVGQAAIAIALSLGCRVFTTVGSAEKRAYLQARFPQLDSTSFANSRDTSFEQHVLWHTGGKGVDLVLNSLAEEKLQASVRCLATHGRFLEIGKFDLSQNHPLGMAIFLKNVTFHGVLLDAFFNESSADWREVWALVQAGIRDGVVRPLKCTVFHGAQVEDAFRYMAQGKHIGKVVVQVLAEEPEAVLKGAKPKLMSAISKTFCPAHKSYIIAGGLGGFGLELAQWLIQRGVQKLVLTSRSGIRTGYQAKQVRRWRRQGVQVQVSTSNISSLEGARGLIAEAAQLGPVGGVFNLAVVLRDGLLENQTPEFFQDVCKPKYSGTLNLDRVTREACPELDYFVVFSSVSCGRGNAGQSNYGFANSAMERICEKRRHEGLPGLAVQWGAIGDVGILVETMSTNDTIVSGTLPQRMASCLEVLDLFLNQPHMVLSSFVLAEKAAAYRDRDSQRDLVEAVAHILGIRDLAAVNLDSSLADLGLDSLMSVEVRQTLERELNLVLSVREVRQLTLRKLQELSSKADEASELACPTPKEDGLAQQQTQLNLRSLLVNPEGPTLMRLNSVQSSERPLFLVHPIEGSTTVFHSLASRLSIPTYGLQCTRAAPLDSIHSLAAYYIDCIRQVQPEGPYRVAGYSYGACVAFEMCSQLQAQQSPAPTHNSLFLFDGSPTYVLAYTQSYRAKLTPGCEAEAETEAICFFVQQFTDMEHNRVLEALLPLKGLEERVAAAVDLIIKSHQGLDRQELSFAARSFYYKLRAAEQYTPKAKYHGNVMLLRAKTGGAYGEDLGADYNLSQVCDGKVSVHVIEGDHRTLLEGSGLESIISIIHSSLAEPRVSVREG
Arr AP2 block: blocks beta-arrestin peptide binding to AP2 adaptin. FITC-arrestin peptide / GST-AP2 beads, flow cytometry; AP2 beta2 appendage carries R879A mutation. inhibition, % at 10 µM. 340,000 compounds, 0.31% hits. AID 504490;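 active = inhibition above a set limit, near 3 SD of compounds lacking own fluorescence, cut at about 54% in these data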;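 note: plate controls were DMSO wells for no effect and 5 µM unlabelled arrestin peptide for full effect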
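Measured by: flow cytometry, FL1 (488/535 nm); Material: AP2 appendage R879A on GSH beads; Evaluation: percent response; Timing: pre-incubation 12 min, peptide binding 1 h, room temperature; Also added: 50 nM FITC-arrestin peptide; Medium: PBS with 0.05% Tween 20 and 0.1% BSA.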
GRIN3A LBD mod: modulators (binders) of human NR3A ligand-binding domain | Tm shift relative to glycine control, % at 25 µM | 340,000 compounds, 2.5% hits | NR3A LBD differential scanning fluorimetry, Tm shift; 0% = protein alone, 100% = glycine-bound protein;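 active = melting temperature shift of at least 10% of the positive control shift, at one fixed dose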
SENP1 inh: blocks the human SENP1 SUMO protease catalytic domain | recombinant SENP1 catalytic domain, CyPet-SUMO1-YPet FRET cleavage | AID 624204 | Q9P0U3 | inhibition, % at 10 µM | 360,000 compounds, 0.21% hits;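 active = inhibition at least 30% at 10 µM, raw YFP signal under a set limit, fluorescence ratio 0.5 to 1.5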;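 note: 0% = enzyme with DMSO and 100% = no enzyme wells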
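system = hSENP1 catalytic domain, recombinant | reagent = SFCypet-SUMO1-SFYpet substrate at 25 nM | doses = one dose per compound, 10 µM, 0.5% DMSO | incubation = enzyme reaction for 50 min at room temperature, dark | measured by = FRET, CFP and YFP emission | controls = no-enzyme low, enzyme-DMSO high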
H9c2 protect: protects H9c2 cardiomyocytes from peroxide injury. protection from H2O2 cell death, % at 20 µM. H2O2 injury protection, ATPLite, 2 h. 360,000 compounds, 0.63% hits;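 active = compounds giving at least 50% protection of heart cells from peroxide-induced death in the single-dose screen, raw or plate-pattern-corrected value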;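 note: 0% = DMSO wells with peroxide and 100% = DMSO wells without peroxide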
hiPSC survival: hiPSC single-cell survival enhancement; survival enhancement, % at 20 µM; 360,000 compounds, 0.044% hits; AID 602274; ATPlite luminescence; 100% = ROCK inhibitor wells, 0% = DMSO; in the data active = survival enhancement above about 18%;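 note: cells exposed to compounds for 16 hours before the ATP read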
The depositor's hits bear a star; · = no result shown. Sampled rows, rich in hits. Any-hit rate of the full collection: about 4%.

SMILES	FAS TE block	Arr AP2 block	GRIN3A LBD mod	SENP1 inh	H9c2 protect	hiPSC survival
CC1CCCCN1C(=O)COC(=O)c1cc([N+](=O)[O-])ccc1N (stereo not drawn)	28	9	-1	-1	-1	0
O=C(Nc1cccc(O)c1)c1c(O)c2ccccc2[nH]c1=O	14	1	44*	-1	-11	0
COc1cccc(NC(=O)Cc2csc(NC(=O)Nc3ccccc3OC)n2)c1	14	-8	29*	1	17	0
CC1(C(=O)O)CCCN(C(=O)c2cc3ccccc3s2)C1 (stereo not drawn)	-5	·	·	4	-1	3
Cc1ccc(OCC(=O)N/N=C\c2ccc(-c3cccc(C(=O)O)c3)o2)c(C)c1	0	-8	12*	-21	4	1
CCOC(=O)c1cccc(NC(=O)Nc2ccc(OCC)cc2)c1	2	-22	20*	-1	-10	-3
Cn1c(-c2ccccc2)cc(=O)cc1-c1ccccc1	-5	·	·	-1	1	4
CCCn1c(NC(=O)c2cccc(S(=O)(=O)N3CCCC3)c2)nc2ccccc21	36	12	-8	-2	99*	-4
CC(=O)N1CCc2cc(NC(=O)C3(C)CCN3Cc3ccccc3OC(F)F)ccc21 (stereo not drawn)	6	·	·	-3	-2	2
COc1ccc(CCNC(=S)NCCc2c[nH]c3ccccc23)cc1	4	27	31*	4	-7	-2
CNC[C@@H]1OCc2ccccc2-c2c(n(C)c3ccccc23)C(=O)N([C@H](C)CO)C[C@H]1C	-4	·	·	0	0	-1
Cc1cc(NC(=O)c2ccc(NC(=O)C3CCCO3)cc2)ccc1Br (stereo not drawn)	5	-12	11*	3	-9	0
C[C@H](NC(=O)[C@@H]1CCCN1C(=O)[C@@H]1CCCN1)c1ccccc1	-12	·	·	1	·	-1
CCOC(=O)C1=C(COC(=O)CSc2ccc(C)cc2)NC(=O)NC1C (stereo not drawn)	-3	-8	1	4	4	0
COc1ccccc1Nc1nc(C)c(C(=O)Nc2ccccc2)s1	12	1	25*	0	2	-1
CC1(C(=O)N2CCC(CC3CC(c4cccc(Br)c4)=NO3)(C(=O)NCC3CCCCC3)CC2)CC1 (stereo not drawn)	31	6	6	3	3	-2
Cn1c(=O)cc(C(=O)N/N=C/c2ccc(Cl)cc2)[nH]c1=O	-2	-17	13*	4	-3	0
Cc1ccc(N(CC(=O)Nc2ccc(F)c(Cl)c2)S(=O)(=O)c2c(C)noc2C)cc1	32	-1	11*	0	-30	1
Cc1cc2nc(-c3ccccc3)c(Cc3ccsc3)n2c(C)c1Br	23	·	·	7	·	-1
COc1c2ccccc2nn1C(C)C	-9	·	·	-1	·	-1
O=C(CN1C(=O)COc2ccccc21)NCCN1CCCC1	-11	9	2	-3	6	1
CCCCNS(=O)(=O)c1ccc2nc(SCC(=O)Nc3sccc3C#N)[nH]c2c1	8	-3	14*	-18	-37	-1
CCOC(=O)c1sc(-c2ccc(F)cc2)cc1NC(=O)Nc1ccccc1OC	35	5	3	0	-6	1
O=C(Nc1cccc(NC(=O)c2cccs2)c1)c1ccc(Br)o1	5	12	16*	1	3	0
Oc1nc(Nc2ccc(F)cc2)sc1/C=C1\C=Nc2ccccc21	1	5	34*	-135	-5	0
SMILES	FAS TE block	Arr AP2 block	GRIN3A LBD mod	SENP1 inh	H9c2 protect	hiPSC survival
CCC1CCCCN1C(=O)CSc1nc2c([nH]c3ccccc32)c(=O)n1C (stereo not drawn)	-10	1	17*	3	14	0
O=C(Cc1ccccc1)N/N=C/c1ccc(OC(=O)/C=C\c2ccco2)cc1	-2	35	1	-7	-14	-1
CC(=O)Nc1ccc(NC(=O)c2cc(=O)c3cc(C)c(C)cc3o2)cc1	-7	-5	12*	2	1	-1
N#Cc1c(-c2ccccc2)cc(-c2ccc(O)cc2)nc1N	20	32	15*	-5	1	1
O=c1[nH]c(Cc2ccccc2)nc2c1oc1ccccc12	-1	10	-3	0	12	3
O=C(C[C@H]1CC[C@@H](NS(=O)(=O)c2ccccc2)[C@@H](CO)O1)NCc1ccc(Cl)c(Cl)c1	·	·	·	2	·	·
CC(=O)Nc1ccc(Nc2nc(Cl)nc(Nc3ccc(NC(C)=O)cc3)n2)cc1	-7	30	13*	1	-2	0
O=C1N=c2ccccc2=C1c1sc(=O)[nH]c1O	-7	5	-16	2	-1	1
CC[C@@]12C(=O)N(c3ccccc3)C(=O)N1[C@H](c1cccc(C)c1)[C@@H]1C(=O)N(Cc3ccccc3)C(=O)[C@@H]12	3	-1	-2	2	0	-1
CC(C)(C)NC(=O)C1c2ccccc2OCC(=O)N1Cc1ccc2c(c1)OCO2 (stereo not drawn)	-10	·	·	2	·	-2
Cc1[nH]c2ccc(C(=O)NCc3ccccn3)cc2c1C	-7	4	0	-27	0	1
CCCC(c1nnnn1C(C)(C)CC)N(CCCO)Cc1cc2cc(C)cc(C)c2[nH]c1=O (stereo not drawn)	-4	25	-1	-16	59*	3
CC(C)C[C@@]12C(=O)N(c3cccc(Br)c3)C(=O)N1[C@H](c1ccc(F)cc1)[C@@H]1C(=O)N(C3CCCCC3)C(=O)[C@@H]12	86*	0	1	5	-1	-2
O=C(Nc1ccccc1)c1nc[nH]c1C(=O)NCCCCCCNC(=O)c1[nH]cnc1C(=O)Nc1ccccc1	6	1	14*	2	97*	-2
Cc1c(C(=O)NCC2COc3ccccc3O2)oc2ccc(S(=O)(=O)N3CCOCC3)cc12 (stereo not drawn)	28	14	-1	-1	60*	-2
Cc1cc([N+](=O)[O-])ccc1Nc1nc2ccccc2n2cnnc12	6	5	37*	-5	41	0
CSc1ncnc2c1ncn2CCCNCc1ccc(C)o1	-6	·	·	-2	-1	3
C[C@H](CO)N1C[C@H](C)[C@H](CN(C)S(=O)(=O)c2ccccc2F)OCc2cnnn2CCCC1=O	-6	·	·	1	7	-2
Cc1ccc(/C=C\c2nccc3c2[nH]c2ccccc23)cc1	38	17	14*	-30	-22	0
CNC(=O)/C(C#N)=C\c1cc(C)n(-c2ccc(N3CCOCC3)cc2)c1C	-1	-14	-2	-3	-6	-2
COC(=O)c1cccc(Nc2cc(C)nc(-c3ccccc3O)n2)c1	34	-8	17*	-2	11	3
